Measurements from ChEMBL document CHEMBL1128721, “Identification, characterization and pharmacological profile of three metabolites of (R)-(+)-1,2,3,6-tetrahydro-4-phenyl-1-[(3-phenylcyclohexen-1-yl)methyl]pyridine (CI-1007), a dopamine autoreceptor agonist and potential antipsychotic agent” (J Med Chem, 1995).

Columns and labels:
[1] = test system: Rattus norvegicus; assay: Effect on […] in rats after intraperitoneal administration of compound (10 mg/kg) and GBL, was determined and expressed as percent reversal of the increase in DOPA; assay type: functional
[2] = target: T1, D(2) dopamine receptor (Homo sapiens, UniProt P14416); assay: Binding affinity towards human Dopamine receptor D2L evaluated using [3H]N-0437
How it was run: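 CHO-K1 membranes expressing human D2L incubated in triplicate with 1 nM [3H]N-0437 in 25 mM Tris HCl pH 7.4 with 1 mM EDTA and 6 mM MgCl2, 25 °C for 60 min. Nonspecific binding set with 1 μM haloperidol. Filtration, scintillation counting. Ki by nonlinear regression from four to six concentrations, ± SEM.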

[3] = test system: Rattus norvegicus; assay: Effect on DOPA accumulation in rat striatum after intraperitoneal administration of compound (10 mg/kg) and GBL, was determined and expressed as percent reversal of the increase in DOPA; assay type: functional
How it was run: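 Male Long-Evans rats given compound 10 mg/kg ip 60 min before sacrifice. GBL 750 mg/kg ip (omitted in controls) and NSD 1015 100 mg/kg ip given 30 min before sacrifice. Striatal DOPA measured by HPLC with electrochemical detection. Result is percent reversal of the GBL-induced DOPA rise, ± SEM.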

[4] = test system: Mus musculus; assay: Inhibition of locomotor activity in mice was determined after intraperitoneal administration of compound; assay type: functional; conditions: ip
How it was run: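 Mice dosed ip, then tested immediately for 1 h in darkened cylindrical photobeam chambers. Inhibition expressed relative to vehicle-treated mice. ED50 with 95% confidence range from three to six doses, 6–18 animals per dose.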

[5] = test system: Monkey; assay: Inhibition of conditioned avoidance in squirrel monkeys was determined after peroral administration of compound; assay type: functional; conditions: in Saimiri, po
How it was run: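 Squirrel monkeys dosed orally, conditioned avoidance monitored for 6 h. Inhibition taken as percent of control avoidance responding over the 4 h peak-effect period. ED50 with 95% confidence range from three doses, eight monkeys per dose.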

[6] = target: T1, D(2) dopamine receptor; assay: Intrinsic activity relative to Quinpirole for human Dopamine receptor D2L was determined
How it was run: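 CHO-10001 cells transfected with human DA D2L receptor; activation read as stimulation of [3H]thymidine uptake (mitogenesis). Intrinsic activity = maximal response of compound relative to maximal response of full DA agonist quinpirole, ± SEM.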

[7] = target: T1, D(2) dopamine receptor; assay: Binding affinity towards human Dopamine receptor D2L evaluated using [3H]spiperone
How it was run: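 Human D2L expressed in CHO-K1 membranes. Labelled with 0.6 nM [3H]spiperone in triplicate in Tris HCl pH 7.4 buffer with 1 mM EDTA and 6 mM MgCl2, 60 min at 25 °C. 1 μM haloperidol defines specific binding. Bound ligand filtered and counted. Ki ± SEM from four to six concentrations by nonlinear regression.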

[8] = target: D(3) dopamine receptor (Homo sapiens, UniProt P35462); assay: Binding affinity towards human Dopamine receptor D3 evaluated using [3H]spiperone
[9] = test system: Rattus norvegicus; assay: Effect on DOPA accumulation in rat striatum after intraperitoneal administration of compound (3 mg/kg) and GBL, was determined and expressed as percent reversal of the increase in DOPA; assay type: functional
[10] = target: T2, D(4) dopamine receptor (Homo sapiens, UniProt P21917); assay: Binding affinity towards human Dopamine receptor D4.2 evaluated using [3H]spiperone
T2 sequence (P21917 whole entry): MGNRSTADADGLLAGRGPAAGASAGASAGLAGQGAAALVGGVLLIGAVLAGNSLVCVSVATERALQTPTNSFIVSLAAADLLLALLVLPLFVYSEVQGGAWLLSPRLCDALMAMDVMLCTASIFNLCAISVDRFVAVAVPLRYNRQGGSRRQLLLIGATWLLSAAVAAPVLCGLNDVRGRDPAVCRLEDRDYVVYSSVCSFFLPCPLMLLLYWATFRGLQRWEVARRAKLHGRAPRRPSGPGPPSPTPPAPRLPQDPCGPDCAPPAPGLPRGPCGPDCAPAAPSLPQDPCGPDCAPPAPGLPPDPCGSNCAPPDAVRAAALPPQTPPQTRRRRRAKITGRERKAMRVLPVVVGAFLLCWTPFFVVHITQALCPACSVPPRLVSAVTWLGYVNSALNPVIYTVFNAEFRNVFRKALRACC
How it was run: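 CHO-K1 membranes bearing human D4.2 run in triplicate with 0.2 nM [3H]spiperone in Tris HCl pH 7.4 buffer with 1.5 mM CaCl2 and 5 mM KCl, 25 °C, 60 min. Specific binding is the fraction blocked by 1 μM haloperidol. Filtration, then scintillation counting. Ki ± SEM by nonlinear regression over four to six concentrations; IC50 given where inhibition at 10 μM is below 50%.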

Sequence of D(3) dopamine receptor (P35462 whole entry): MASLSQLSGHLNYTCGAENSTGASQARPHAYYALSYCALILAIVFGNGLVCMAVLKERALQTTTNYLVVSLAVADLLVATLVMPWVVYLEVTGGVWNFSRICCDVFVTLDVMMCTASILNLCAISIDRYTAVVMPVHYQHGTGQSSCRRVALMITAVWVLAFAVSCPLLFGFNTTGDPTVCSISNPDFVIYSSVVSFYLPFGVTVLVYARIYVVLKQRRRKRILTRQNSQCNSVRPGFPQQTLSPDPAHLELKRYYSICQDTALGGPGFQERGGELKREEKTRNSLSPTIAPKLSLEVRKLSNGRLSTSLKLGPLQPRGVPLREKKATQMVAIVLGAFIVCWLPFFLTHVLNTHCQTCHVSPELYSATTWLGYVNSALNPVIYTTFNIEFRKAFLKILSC
T1 sequence (P14416 whole entry): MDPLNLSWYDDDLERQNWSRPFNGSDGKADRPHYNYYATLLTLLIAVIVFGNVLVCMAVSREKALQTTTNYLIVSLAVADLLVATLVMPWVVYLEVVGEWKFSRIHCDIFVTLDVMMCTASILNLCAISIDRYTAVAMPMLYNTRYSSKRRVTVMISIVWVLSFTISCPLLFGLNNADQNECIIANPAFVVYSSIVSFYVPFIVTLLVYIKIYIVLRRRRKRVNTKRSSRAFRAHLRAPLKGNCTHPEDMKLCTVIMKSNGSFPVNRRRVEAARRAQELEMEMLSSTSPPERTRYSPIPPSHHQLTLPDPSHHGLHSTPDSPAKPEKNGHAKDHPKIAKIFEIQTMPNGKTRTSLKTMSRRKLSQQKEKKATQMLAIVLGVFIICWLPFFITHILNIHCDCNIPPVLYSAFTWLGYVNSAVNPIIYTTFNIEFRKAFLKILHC

Row | SMILES | Activity [1] | Ki [2] | Activity [3] | ED50 [4] | ED50 [5] | Activity [6] | Ki [7] | Ki [8] | Activity [9] | Ki [10]
1 | C1=C(c2ccccc2)CCN(C[C@@H]2CCC=C(c3ccccc3)C2)C1 [CI-1007] | -99 | 8.4 nM | -66 | 0.7 mg/kg | 0.63 mg/kg | 0.66 | – | – | – | –
2 | Oc1ccc(C2=CCC[C@@H](CN3CC=C(c4ccccc4)CC3)C2)cc1 | -100 | 0.2 nM | -27 | 0.3 mg/kg | 1.34 mg/kg | 0.62 | 3.5 nM | 0.52 nM | -44 | 61.4 nM
3 | Oc1ccc(C2=CCN(C[C@@H]3CCC=C(c4ccc(O)cc4)C3)CC2)cc1 | -10 | 2.2 nM | -8 | 6.1 mg/kg | > 2.5 mg/kg | 0.29 | 10.3 nM | 3.4 nM | – | 68 nM
4 | Oc1ccc(C2=CCN(C[C@@H]3CCC=C(c4ccccc4)C3)CC2)cc1 | 33 | 5.7 nM | 0 | > 30 mg/kg | > 2.5 mg/kg | 0.37 | 94 nM | 56.7 nM | – | > 10000 nM
